Assay results reported in ChEMBL document CHEMBL1255409, “In vitro activity of ceftaroline against 623 diverse strains of anaerobic bacteria” (2010).
≈ marks a conversion by molar mass, not a printed value.

Assays:
Assay type in all cases: functional
Bacteroides fragilis = assay: Antimicrobial activity against Bacteroides fragilis under anaerobic conditions after 44 hrs by CLSI-M11-47 protocol based agar dilution method
Outline: (§1)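 Reference agar dilution per CLSI M11-A7 with plates made on test day. Clinical isolates were stored at −70°C in 20% skim milk, subcultured twice, and 48-h cell paste was suspended in brucella broth to 0.5 McFarland. About 10^5 CFU/spot was applied with a Steers replicator. Plates were incubated 44 h at 37°C anaerobically. MIC was the lowest concentration giving complete inhibition or marked growth reduction versus the drug-free control.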

[1] = system: Parabacteroides distasonis; assay: Antimicrobial activity against Bacteroides distasonis under anaerobic conditions after 44 hrs by CLSI-M11-47 protocol based agar dilution method; outline: as §1
Prevotella intermedia = assay: Antimicrobial activity against Prevotella intermedia under anaerobic conditions after 44 hrs by CLSI-M11-47 protocol based agar dilution method
Outline: (§2)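 Clinical isolates were stored at −70°C in 20% skim milk and identified phenotypically or by partial 16S rRNA sequencing. Each strain was subcultured twice from frozen stock. Cell paste from 48-h cultures was suspended in brucella broth to a 0.5 McFarland standard. About 10^5 CFU per spot were applied by Steers replicator to agar dilution plates prepared on the day of testing. Plates were incubated 44 h at 37°C in an anaerobic chamber. MIC was taken as the lowest concentration giving complete inhibition or marked reduction of growth versus the drug-free control.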

Prevotella corporis = assay: Antimicrobial activity against Prevotella corporis under anaerobic conditions after 44 hrs by CLSI-M11-47 protocol based agar dilution method; outline: as §2
Prevotella denticola = assay: Antimicrobial activity against Prevotella denticola under anaerobic conditions after 44 hrs by CLSI-M11-47 protocol based agar dilution method; outline: as §2
Hoylesella loescheii = assay: Antimicrobial activity against Prevotella loescheii under anaerobic conditions after 44 hrs by CLSI-M11-47 protocol based agar dilution method; outline: as §2
Prevotella tannerae = assay: Antimicrobial activity against Prevotella tannerae under anaerobic conditions after 44 hrs by CLSI-M11-47 protocol based agar dilution method; settings: Alloprevotella tannerae; outline: as §2
Fusobacterium nucleatum = assay: Antimicrobial activity against Fusobacterium nucleatum under anaerobic conditions after 44 hrs by CLSI-M11-47 protocol based agar dilution method; outline: as §2
[2] = system: Fusobacterium necrophorum; assay: Antimicrobial activity against Fusobacterium necrophorum under anaerobic conditions after 44 hrs by CLSI-M11-47 protocol based agar dilution method; outline: as §1
Finegoldia magna = assay: Antimicrobial activity against Finegoldia magna under anaerobic conditions after 44 hrs by CLSI-M11-47 protocol based agar dilution method; outline: as §1
Parvimonas micra = assay: Antimicrobial activity against Parvimonas micra under anaerobic conditions after 44 hrs by CLSI-M11-47 protocol based agar dilution method; outline: as §2
Anaerococcus vaginalis = assay: Antimicrobial activity against Anaerococcus vaginalis under anaerobic conditions after 44 hrs by CLSI-M11-47 protocol based agar dilution method; outline: as §1
Anaerococcus = assay: Antimicrobial activity against Anaerococcus sp. under anaerobic conditions after 44 hrs by CLSI-M11-47 protocol based agar dilution method; outline: as §1
Gemella morbillorum = assay: Antimicrobial activity against Gemella morbillorum under anaerobic conditions after 44 hrs by CLSI-M11-47 protocol based agar dilution method; outline: as §2
Gemella sanguinis = assay: Antimicrobial activity against Gemella sanguinis under anaerobic conditions after 44 hrs by CLSI-M11-47 protocol based agar dilution method; outline: as §2
Schaalia meyeri = assay: Antimicrobial activity against Actinomyces meyeri under anaerobic conditions after 44 hrs by CLSI-M11-47 protocol based agar dilution method; outline: as §1
Schaalia odontolytica = assay: Antimicrobial activity against Actinomyces odontolyticus under anaerobic conditions after 44 hrs by CLSI-M11-47 protocol based agar dilution method; outline: as §1
Actinomyces turicensis = assay: Antimicrobial activity against Actinomyces turicensis under anaerobic conditions after 44 hrs by CLSI-M11-47 protocol based agar dilution method; settings: Schaalia turicensis; outline: as §1
Atopobium parvulum = assay: Antimicrobial activity against Atopobium parvulum under anaerobic conditions after 44 hrs by CLSI-M11-47 protocol based agar dilution method; settings: Lancefieldella parvula; outline: as §1
Eubacterium saburreum = assay: Antimicrobial activity against Eubacterium saburreum under anaerobic conditions after 44 hrs by CLSI-M11-47 protocol based agar dilution method; settings: Lachnoanaerobaculum saburreum; outline: as §1
Mogibacterium timidum = assay: Antimicrobial activity against Mogibacterium timidum under anaerobic conditions after 44 hrs by CLSI-M11-47 protocol based agar dilution method; outline: as §2
Slackia exigua = assay: Antimicrobial activity against Slackia exigua under anaerobic conditions after 44 hrs by CLSI-M11-47 protocol based agar dilution method; outline: as §2
Thomasclavelia ramosa = assay: Antimicrobial activity against Clostridium ramosum under anaerobic conditions after 44 hrs by CLSI-M11-47 protocol based agar dilution method; outline: as §1
[Clostridium] innocuum = Antimicrobial activity against Clostridium […] under anaerobic conditions after 44 hrs by CLSI-M11-47 protocol based agar dilution method; outline: as §1
Clostridium aldenense = assay: Antimicrobial activity against Clostridium aldenense under anaerobic conditions after 44 hrs by CLSI-M11-47 protocol based agar dilution method; settings: Enterocloster aldenensis; outline: as §1
Clostridium bolteae = assay: Antimicrobial activity against Clostridium bolteae under anaerobic conditions after 44 hrs by CLSI-M11-47 protocol based agar dilution method; settings: Enterocloster bolteae; outline: as §1
Clostridium citroniae = assay: Antimicrobial activity against Clostridium citroniae under anaerobic conditions after 44 hrs by CLSI-M11-47 protocol based agar dilution method; settings: Enterocloster citroniae; outline: as §1
Clostridium baratii = assay: Antimicrobial activity against Clostridium baratii under anaerobic conditions after 44 hrs by CLSI-M11-47 protocol based agar dilution method
[3] = system: Paraclostridium bifermentans; assay: Antimicrobial activity against Clostridium bifermentans under anaerobic conditions after 44 hrs by CLSI-M11-47 protocol based agar dilution method; outline: as §1
Clostridium cadaveris = assay: Antimicrobial activity against Clostridium cadaveris under anaerobic conditions after 44 hrs by CLSI-M11-47 protocol based agar dilution method; outline: as §1
[4] = system: Clostridium paraputrificum; assay: Antimicrobial activity against Clostridium paraputrificum under anaerobic conditions after 44 hrs by CLSI-M11-47 protocol based agar dilution method; outline: as §1
Clostridium symbiosum = assay: Antimicrobial activity against Clostridium symbiosum under anaerobic conditions after 44 hrs by CLSI-M11-47 protocol based agar dilution method; outline: as §1

CO/N=C(\C(=O)N[C@@H]1C(=O)N2C(C(=O)O)=C(CSc3nc(=O)c(O)nn3C)CS[C@H]12)c1csc(N)n1 [CEFTRIAXONE]
MIC50 (Bacteroides fragilis): 32 µg/mL (≈ 57.7 µM)
MIC90 (Bacteroides fragilis): 64 µg/mL (≈ 115 µM)
MIC50 [1]: > 64 µg/mL
MIC90 [1]: > 64 µg/mL
MIC50 (Prevotella intermedia): 1 µg/mL (≈ 1.8 µM)
MIC90 (Prevotella intermedia): 16 µg/mL (≈ 28.9 µM)
MIC50 (Prevotella corporis): 1 µg/mL (≈ 1.8 µM)
MIC90 (Prevotella corporis): 8 µg/mL (≈ 14.4 µM)
MIC50 (Prevotella denticola): 1 µg/mL (≈ 1.8 µM)
MIC90 (Prevotella denticola): 8 µg/mL (≈ 14.4 µM)
MIC50 (Hoylesella loescheii): 1 µg/mL (≈ 1.8 µM)
MIC90 (Hoylesella loescheii): 8 µg/mL (≈ 14.4 µM)
MIC50 (Prevotella tannerae): 1 µg/mL (≈ 1.8 µM)
MIC90 (Prevotella tannerae): 8 µg/mL (≈ 14.4 µM)
MIC50 (Fusobacterium nucleatum): 0.125 µg/mL (≈ 0.225 µM)
MIC90 (Fusobacterium nucleatum): 0.5 µg/mL (≈ 0.902 µM)
MIC50 [2]: 0.015 µg/mL (≈ 0.027 µM)
MIC90 [2]: 0.03 µg/mL (≈ 0.0541 µM)
MIC50 (Finegoldia magna): 4 µg/mL (≈ 7.21 µM)
MIC90 (Finegoldia magna): 8 µg/mL (≈ 14.4 µM)
MIC50 (Parvimonas micra): 0.5 µg/mL (≈ 0.902 µM)
MIC90 (Parvimonas micra): 1 µg/mL (≈ 1.8 µM)
MIC50 (Anaerococcus vaginalis): 0.25 µg/mL (≈ 0.451 µM)
MIC90 (Anaerococcus vaginalis): 16 µg/mL (≈ 28.9 µM)
MIC50 (Anaerococcus): 0.25 µg/mL (≈ 0.451 µM)
MIC90 (Anaerococcus): 16 µg/mL (≈ 28.9 µM)
MIC50 (Gemella morbillorum): 0.25 µg/mL (≈ 0.451 µM)
MIC90 (Gemella morbillorum): 16 µg/mL (≈ 28.9 µM)
MIC50 (Gemella sanguinis): 0.25 µg/mL (≈ 0.451 µM)
MIC90 (Gemella sanguinis): 16 µg/mL (≈ 28.9 µM)
MIC50 (Schaalia meyeri): 0.125 µg/mL (≈ 0.225 µM)
MIC90 (Schaalia meyeri): 0.5 µg/mL (≈ 0.902 µM)
MIC50 (Schaalia odontolytica): 0.125 µg/mL (≈ 0.225 µM)
MIC90 (Schaalia odontolytica): 0.5 µg/mL (≈ 0.902 µM)
MIC50 (Actinomyces turicensis): 0.125 µg/mL (≈ 0.225 µM)
MIC90 (Actinomyces turicensis): 0.5 µg/mL (≈ 0.902 µM)
MIC50 (Atopobium parvulum): 0.5 µg/mL (≈ 0.902 µM)
MIC90 (Atopobium parvulum): 2 µg/mL (≈ 3.61 µM)
MIC50 (Eubacterium saburreum): 0.5 µg/mL (≈ 0.902 µM)
MIC90 (Eubacterium saburreum): 2 µg/mL (≈ 3.61 µM)
MIC50 (Mogibacterium timidum): 0.5 µg/mL (≈ 0.902 µM)
MIC90 (Mogibacterium timidum): 2 µg/mL (≈ 3.61 µM)
MIC50 (Slackia exigua): 0.5 µg/mL (≈ 0.902 µM)
MIC90 (Slackia exigua): 2 µg/mL (≈ 3.61 µM)
MIC50 (Thomasclavelia ramosa): 0.25 µg/mL (≈ 0.451 µM)
MIC90 (Thomasclavelia ramosa): 0.5 µg/mL (≈ 0.902 µM)
MIC50 ([Clostridium] innocuum): 8 µg/mL (≈ 14.4 µM)
MIC90 ([Clostridium] innocuum): 16 µg/mL (≈ 28.9 µM)
MIC50 (Clostridium aldenense): 4 µg/mL (≈ 7.21 µM)
MIC90 (Clostridium aldenense): 32 µg/mL (≈ 57.7 µM)
MIC50 (Clostridium bolteae): 4 µg/mL (≈ 7.21 µM)
MIC90 (Clostridium bolteae): 32 µg/mL (≈ 57.7 µM)
MIC50 (Clostridium citroniae): 4 µg/mL (≈ 7.21 µM)
MIC90 (Clostridium citroniae): 32 µg/mL (≈ 57.7 µM)
MIC50 (Clostridium baratii): 2 µg/mL (≈ 3.61 µM)
MIC90 (Clostridium baratii): 64 µg/mL (≈ 115 µM)
MIC50 [3]: 2 µg/mL (≈ 3.61 µM)
MIC90 [3]: 64 µg/mL (≈ 115 µM)
MIC50 (Clostridium cadaveris): 2 µg/mL (≈ 3.61 µM)
MIC90 (Clostridium cadaveris): 64 µg/mL (≈ 115 µM)
MIC50 [4]: 2 µg/mL (≈ 3.61 µM)
MIC90 [4]: 64 µg/mL (≈ 115 µM)
MIC50 (Clostridium symbiosum): 2 µg/mL (≈ 3.61 µM)
MIC90 (Clostridium symbiosum): 64 µg/mL (≈ 115 µM)
